Bioassay records deposited in PubChem by several laboratories.
Shown are actives, neighbours in structure and some others; about 2.5% of the full set was active somewhere.
TRPC6 activator – activates the mouse TRPC6 cation channel. 310,000 compounds, 0.13% hits. HEK293-TRPC6 membrane potential dye fluorescence; hits give high values. B-score at 10 µM. Q61143;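 active means B-score of the integrated fluorescence ratio above library mean plus 3 SD, and starting fluorescence ratio within library mean plus 5 SD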;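 further: higher score means more depolarization so channel activation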
TRPC4 PAM – TRPC4 (mouse) allosteric potentiation. Q9QUQ5. HEK293 TRPC4beta/mu-opioid, DAMGO EC20, Fluo-4 Ca2+ flux; hits give high values. AID 2227. 310,000 compounds, 0.42% hits. B-score at 10 µM;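 active means B-score of calcium response area above 5 SD of library B-scores, with initial fluorescence ratio within 5 SD of library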;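 further: B-score of integrated fluorescence ratio over time as area under calcium response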
Target sequence (Q9QUQ5 whole entry, looked up): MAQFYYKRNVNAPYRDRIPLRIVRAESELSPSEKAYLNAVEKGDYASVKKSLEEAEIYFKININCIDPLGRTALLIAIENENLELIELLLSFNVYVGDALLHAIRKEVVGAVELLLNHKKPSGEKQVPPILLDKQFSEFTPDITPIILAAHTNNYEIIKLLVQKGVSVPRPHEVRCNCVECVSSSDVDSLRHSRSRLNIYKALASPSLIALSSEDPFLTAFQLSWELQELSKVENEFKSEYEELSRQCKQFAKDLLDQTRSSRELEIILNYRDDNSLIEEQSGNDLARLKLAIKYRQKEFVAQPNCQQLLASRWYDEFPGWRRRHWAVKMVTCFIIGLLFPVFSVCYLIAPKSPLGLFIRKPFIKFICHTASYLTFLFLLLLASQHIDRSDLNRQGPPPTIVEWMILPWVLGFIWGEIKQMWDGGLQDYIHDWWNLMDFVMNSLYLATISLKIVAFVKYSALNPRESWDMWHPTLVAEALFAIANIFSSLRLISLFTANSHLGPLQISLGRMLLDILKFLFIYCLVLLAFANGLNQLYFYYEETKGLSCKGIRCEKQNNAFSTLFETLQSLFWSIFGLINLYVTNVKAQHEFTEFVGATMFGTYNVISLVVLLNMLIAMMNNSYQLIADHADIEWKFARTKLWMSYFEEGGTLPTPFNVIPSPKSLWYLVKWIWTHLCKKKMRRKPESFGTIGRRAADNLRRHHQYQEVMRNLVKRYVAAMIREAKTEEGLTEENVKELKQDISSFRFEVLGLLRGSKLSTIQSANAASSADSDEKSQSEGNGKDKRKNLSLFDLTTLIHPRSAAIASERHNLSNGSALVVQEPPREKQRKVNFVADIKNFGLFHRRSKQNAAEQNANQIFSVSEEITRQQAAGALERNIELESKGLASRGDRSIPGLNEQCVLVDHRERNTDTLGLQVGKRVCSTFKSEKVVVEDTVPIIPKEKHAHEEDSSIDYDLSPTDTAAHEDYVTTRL
Pemphigus Ab inh – blocks pemphigus antibody binding to human desmoglein-3; P32926; DSG3-coupled beads, scFv-anti-DSG3-GFP binding, flow cytometry; hits give low values; binding (percent of control), % at 10 µM; 310,000 compounds, 0.48% hits;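 active means binding more than 3 SD below its plate's average and above zero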;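 further: hits lower antibody fragment binding to DSG3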
TRPC4 block – TRPC4 (mouse) channel inhibition; Q9QUQ5; HEK293 TRPC4beta/mu-opioid, DAMGO-evoked Fluo4 calcium flux; hits give low values; B-score at 10 µM; 300,000 compounds, 0.39% hits; AID 2247;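 active means B-score over 3 SD under the library average, no early fluorescence shift, positive overall ratio signal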
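System: stable TRPC4beta/mu-opioid receptor HEK293 cells; Dosing: single-point compound dosing; Measured by: Fluo4 Ca2+ flux fluorescence; Read-out basis: per-well B score of integrated baseline-normalized Fluo4 ratio.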
TRPC6 inh – blocks the mouse TRPC6 cation channel; HEK293-TRPC6, membrane potential dye, ACh-evoked depolarization; hits give low values; 310,000 compounds, 1.1% hits; Q61143; AID 2553; B-score at 10 µM;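 active means B-score under library mean minus 3 SD, initial fluorescence not abnormally high, positive integrated signal ratio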;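 further: B-score derived from integrated fluorescence ratio over the kinetic read; more negative B-score means stronger inhibition of depolarization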
TRPC4 agonist – TRPC4 (mouse) channel activation | Q9QUQ5 | HEK293 TRPC4beta/mu-opioid, Fluo4 calcium fluorescence; hits give high values | AID 2237 | 310,000 compounds, 0.49% hits | B-score at 10 µM;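 active means B-score above 5 SD of library B-scores, and initial fluorescence ratio not above library mean plus 5 SD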;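 further: positive B-score marks a calcium rise read as TRPC4 activation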
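system = HEK293 cells stably co-expressing mouse TRPC4beta and mu-opioid receptor | schedule = Fluo4 dye loading 45 min at room temperature, 110 s recording | measure = B-scored integrated calcium fluorescence ratio | signal = Fluo4 calcium-sensitive dye fluorescence, kinetic, 1 Hz baseline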
* = called active by the depositor.

`Cc1ccc(C2=NCC(=O)Nc3ccc(Br)cc32)cc1` gave TRPC6 activator inactive, TRPC4 PAM inactive, Pemphigus Ab inh 111, TRPC4 block inactive, TRPC6 inh inactive and TRPC4 agonist inactive.
Screening Cc1c(P(=S)(c2ccccc2)c2ccccc2)[n+]2ccccc2n1C returned TRPC6 activator inactive, TRPC4 PAM inactive, Pemphigus Ab inh 96, TRPC4 block inactive, TRPC6 inh inactive and TRPC4 agonist inactive.
CCN(CC)S(=O)(=O)c1cc(NC(=O)C(C)N2CC=C(c3ccccc3)CC2)ccc1C (stereo not drawn) was read as TRPC6 activator inactive, TRPC4 PAM inactive, Pemphigus Ab inh 100, TRPC4 block inactive, TRPC6 inh inactive and TRPC4 agonist inactive.
`CC1CCCCC12C(=O)NC(=O)NC2=O` (stereo not drawn) gave Pemphigus Ab inh 92.
COC(=O)C1=C(c2ccc(C(C)=O)cc2)C[C@@H]2CC[C@H]1N2C(=O)NCCCOC(C)C was read as Pemphigus Ab inh 102.
For Nc1ccccc1-[n+]1c(-c2ccccc2)cc(-c2ccccc2)cc1-c1ccccc1 the results were TRPC6 activator inactive, TRPC4 PAM 25*, Pemphigus Ab inh 105, TRPC4 block inactive, TRPC6 inh inactive and TRPC4 agonist inactive.
COc1ccc(OC)c(CN2CCCC(C(=O)c3sccc3C)C2)c1 (stereo not drawn) was read as TRPC6 activator inactive, TRPC4 PAM inactive, Pemphigus Ab inh 99, TRPC4 block -6*, TRPC6 inh inactive and TRPC4 agonist inactive.
For C[C@]12CCC3C(CC[C@H]4C[C@@H](O)CC[C@]34C)C1[C@H]1CN=N[C@H]1[C@@H]2O (stereo partly drawn) the results were Pemphigus Ab inh 97.
Cc1cccc(OP(=O)(Nc2cccnc2)Oc2cccc(C)c2)c1 was read as TRPC6 activator inactive, TRPC4 PAM 11*, Pemphigus Ab inh 98, TRPC4 block inactive, TRPC6 inh inactive and TRPC4 agonist inactive.
`Cc1c(CCN)ccc2c1[nH]c1ccccc12` gave TRPC6 activator inactive, TRPC4 PAM 19*, Pemphigus Ab inh 114, TRPC4 block inactive, TRPC6 inh inactive and TRPC4 agonist inactive.
For COc1ccc2c(c1)C(NC(C)=O)CCc1cc(OC)c(OC)c(OC)c1-2 (stereo not drawn) the results were Pemphigus Ab inh 113.
Screening O=C(CN1CCCC1)Nc1ccc(Cl)cc1C(=O)c1ccccc1 returned TRPC6 activator inactive, TRPC4 PAM inactive, Pemphigus Ab inh 113, TRPC4 block -6*, TRPC6 inh inactive and TRPC4 agonist inactive.
`Cc1ccccc1-n1c(C)cc(/C=C2/C(=O)NC(=O)N(Cc3ccco3)C2=O)c1C` gave TRPC6 activator inactive, TRPC4 PAM inactive, Pemphigus Ab inh 107, TRPC4 block -6*, TRPC6 inh inactive and TRPC4 agonist inactive.
For C#CCN1C(=O)C2(C(C#N)=C(N)OC(C)=C2C(=O)OCc2ccccc2)c2ccccc21 (stereo not drawn) the results were TRPC6 activator inactive, TRPC4 PAM 29*, Pemphigus Ab inh 104, TRPC4 block inactive, TRPC6 inh inactive and TRPC4 agonist inactive.
BrCC(Br)(Br)Br was read as Pemphigus Ab inh 105.
Cn1cnc(CCN)c1 was read as TRPC6 activator inactive, TRPC4 PAM inactive, Pemphigus Ab inh 118, TRPC4 block inactive, TRPC6 inh inactive and TRPC4 agonist 143*.
CCNC(=O)[C@H]1O[C@@H](n2cnc3c(N)ncnc32)[C@H](O)[C@@H]1O was read as TRPC6 activator inactive, TRPC4 PAM inactive, Pemphigus Ab inh 116, TRPC4 block inactive, TRPC6 inh inactive and TRPC4 agonist 49*.
COc1ccccc1NP1(=O)OCC(C)([N+](=O)[O-])CO1 (stereo not drawn) was read as Pemphigus Ab inh 92.
Screening OCC1CN1C1CCCCC1 (stereo not drawn) returned Pemphigus Ab inh 90.
`CN(C)S(=O)(=O)c1cc(NC(=O)C[N+]23CCN(CC2)CC3)ccc1Cl` gave TRPC6 activator inactive, TRPC4 PAM inactive, Pemphigus Ab inh 103, TRPC4 block inactive, TRPC6 inh inactive and TRPC4 agonist inactive.
Screening CCCCN1C(=O)NC(=O)C2(Cc3c(nc4c(C)cccn4c3=O)N3CCc4ccccc4C32)C1=O (stereo not drawn) returned TRPC6 activator inactive, TRPC4 PAM 19*, Pemphigus Ab inh 104, TRPC4 block inactive, TRPC6 inh inactive and TRPC4 agonist inactive.
Screening CCOC(=O)C1(c2ccccc2)CCN(CCC(C#N)(c2ccccc2)c2ccccc2)CC1 returned TRPC6 activator inactive, TRPC4 PAM inactive, Pemphigus Ab inh 109, TRPC4 block inactive, TRPC6 inh inactive and TRPC4 agonist 94*.
For CCc1nc(N2CCNCC2)c(C#N)c2c1CSC(C)(C)C2 the results were TRPC6 activator inactive, TRPC4 PAM inactive, Pemphigus Ab inh 102, TRPC4 block inactive, TRPC6 inh inactive and TRPC4 agonist inactive.
`CC(O)C1C=CC=CC(=O)OC2CC3OC4C5OC5(C)C(O)CC4(COC(=O)C(O)C(C)CCO1)C2(C)C31CO1` (stereo not drawn) gave Pemphigus Ab inh 74*.
Screening Cc1ccc2c(c1)C1CN(C)CCC1N2C(=O)c1cn(-c2ccccc2)nc1-c1ccccc1 (stereo not drawn) returned TRPC6 activator inactive, TRPC4 PAM 23*, Pemphigus Ab inh 99, TRPC4 block inactive, TRPC6 inh inactive and TRPC4 agonist inactive.
Cc1ccc([C@@H]2C[C@H]3[C@@H](CN2S(=O)(=O)c2ccc(Cl)cc2)C(=O)C[C@@H](c2ccccc2F)N3S(=O)(=O)c2ccc(C)cc2)cc1 was read as Pemphigus Ab inh 99.
Screening CCCCCCCCc1ccc(O)cc1 returned Pemphigus Ab inh 110.
`N=Cc1c(O)n(-c2ccc(C34CC5CC(CC(C5)C3)C4)cc2)c(=O)[nH]c1=O` gave TRPC6 activator inactive, TRPC4 PAM inactive, Pemphigus Ab inh 98, TRPC4 block inactive, TRPC6 inh inactive and TRPC4 agonist inactive.
CN1C(=O)/C(=C/C=C/c2ccco2)C(=O)NC1=S was read as TRPC6 activator inactive, TRPC4 PAM inactive, Pemphigus Ab inh 19*, TRPC4 block inactive, TRPC6 inh inactive and TRPC4 agonist inactive.
For CCN1CCN(c2cc(N3CCCC3)c([N+](=O)[O-])cc2F)CC1 the results were TRPC6 activator inactive, TRPC4 PAM 17*, Pemphigus Ab inh 104, TRPC4 block inactive, TRPC6 inh inactive and TRPC4 agonist inactive.
